Results on 7 molecules are retold here after ChEMBL document CHEMBL3045452, “Behavioral responses of the diamondback moth, Plutella xylostella, to green leaf volatiles of Brassica oleracea subsp. capitata” (2000).

Experiment [1] deals with Plutella xylostella. The experiment can be described thus: Induction of response in unmated female Plutella xylostella (diamondback moth) assessed as flying moth level at 10 uL measured after 10 min by wind tunnel bioassays (Rvb hexane = 5%). It is filed as functional. The essentials: (§1)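 Wind tunnel 240 × 30 × 30 cm. Moths acclimatized in the room ≥3 h beforehand. Filter-paper dispenser (4 × 2 cm) hung 15 cm high, loaded with 10 µL of GLV, synthetic pheromone (Z11-16:Ald/Z11-16:Ac/Z11-16:OH 1:1:0.01), a 1:1 mix, or hexane. Two moths released per replicate and watched 10 min; 20 replicates (40 insects) per treatment. Hexane control run twice daily; one treatment per day, tunnel washed between treatments.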

The test system of experiment [2] is Plutella xylostella. The experiment is described as follows: Induction of response in unmated male Plutella xylostella (diamondback moth) assessed as flying moth level at 10 uL in presence of synthetic pheromone measured after 10 min by wind tunnel bioassays (Rvb hexane = 5%). It is filed as functional. In short, it runs like this: as §1
The subject of experiment [3] is Plutella xylostella. The experiment can be described thus: Induction of response in mated female Plutella xylostella (diamondback moth) assessed as flying moth level at 10 uL in presence of synthetic pheromone measured after 10 min by wind tunnel bioassays (Rvb hexane = 5%). It is filed as functional. In short, it runs like this: as §1
Experiment [4] has as its system Plutella xylostella. The experiment is described as follows: Induction of response in unmated female Plutella xylostella (diamondback moth) assessed as landing moth level at 10 uL in presence of synthetic pheromone measured after 10 min by wind tunnel bioassays (Rvb hexane = 0%). The class given is functional. In short, it runs like this: as §1
Experiment [5] deals with Plutella xylostella. The experiment can be described thus: Induction of response in mated male Plutella xylostella (diamondback moth) assessed as flying moth level at 10 uL measured after 10 min by wind tunnel bioassays (Rvb hexane = 0%). The class given is functional. In short, it runs like this: as §1
Experiment [6] deals with Plutella xylostella. The experiment can be described thus: Induction of response in mated female Plutella xylostella (diamondback moth) assessed as flying moth level at 10 uL measured after 10 min by wind tunnel bioassays (Rvb hexane = 5%). The class given is functional. The essentials:
as §1

Experiment [7] relates to Plutella xylostella. The experiment can be described thus: Induction of response in mated male Plutella xylostella (diamondback moth) assessed as landing moth level at 10 uL in presence of synthetic pheromone measured after 10 min by wind tunnel bioassays (Rvb hexane = 0%). It is filed as functional. In short, it runs like this: as §1
The test system of experiment [8] is Plutella xylostella. The experiment is described as follows: Induction of response in unmated female Plutella xylostella (diamondback moth) assessed as flying moth level at 10 uL in presence of synthetic pheromone measured after 10 min by wind tunnel bioassays (Rvb hexane = 5%). It is filed as functional. The essentials: as §1
The test system of experiment [9] is Plutella xylostella. The experiment can be described thus: Induction of response in unmated male Plutella xylostella (diamondback moth) assessed as landing moth level at 10 uL measured after 10 min by wind tunnel bioassays (Rvb hexane = 0%). It is filed as functional. In short, it runs like this: as §1
The subject of experiment [10] is Plutella xylostella. The experiment is described as follows: Induction of response in mated male Plutella xylostella (diamondback moth) assessed as landing moth level at 10 uL measured after 10 min by wind tunnel bioassays (Rvb hexane = 0%). It is filed as functional. The essentials:
as §1

Experiment [11] concerns Plutella xylostella. The experiment is described as follows: Induction of response in mated female Plutella xylostella (diamondback moth) assessed as landing moth level at 10 uL in presence of synthetic pheromone measured after 10 min by wind tunnel bioassays (Rvb hexane = 0%). It is filed as functional. The essentials:
as §1

The test system of experiment [12] is Plutella xylostella. The experiment can be described thus: Induction of response in unmated male Plutella xylostella (diamondback moth) assessed as flying moth level at 10 uL measured after 10 min by wind tunnel bioassays (Rvb hexane = 5%). The class given is functional. In short, it runs like this:
as §1

The subject of experiment [13] is Plutella xylostella. The experiment can be described thus: Induction of response in mated male Plutella xylostella (diamondback moth) assessed as flying moth level at 10 uL in presence of synthetic pheromone measured after 10 min by wind tunnel bioassays (Rvb hexane = 0%). The class given is functional. In short, it runs like this:
as §1

Experiment [14] relates to Plutella xylostella. The experiment is described as follows: Induction of response in unmated male Plutella xylostella (diamondback moth) assessed as landing moth level at 10 uL in presence of synthetic pheromone measured after 10 min by wind tunnel bioassays (Rvb hexane = 0%). It is filed as functional. The essentials:
as §1

Experiment [15] has as its system Plutella xylostella. The experiment is described as follows: Induction of response in mated female Plutella xylostella (diamondback moth) assessed as landing moth level at 10 uL measured after 10 min by wind tunnel bioassays (Rvb hexane = 0%). The class given is functional. The essentials:
as §1

Experiment [16] concerns Plutella xylostella. The experiment can be described thus: Induction of response in unmated female Plutella xylostella (diamondback moth) assessed as landing moth level at 10 uL measured after 10 min by wind tunnel bioassays (Rvb hexane = 0%). The class given is functional. The essentials: as §1
Experiment [17] relates to Plutella xylostella. The experiment can be described thus: Potentiation of synthetic pheromone attractant activity in female Plutella xylostella (diamondback moth) in cabbage field assessed as female moth attraction level using sticky traps baited with compound and synthetic pheromone at 1:1 ratio by field trapping method relative to synthetic pheromone alone. It is filed as functional.

Experiment [18] deals with Plutella xylostella. The experiment is described as follows: Potentiation of synthetic pheromone attractant activity in male Plutella xylostella (diamondback moth) in cabbage field assessed as moth capture level using sticky traps baited with compound and synthetic pheromone at 1:1 ratio by field trapping method relative to synthetic pheromone alone. It is filed as functional.

The test system of experiment [19] is Plutella xylostella. The experiment is described as follows: Potentiation of synthetic pheromone attractant activity in female Plutella xylostella (diamondback moth) in cabbage field assessed as female moth attraction level using sticky traps baited with compound and synthetic pheromone at 1:1 ratio by field trapping method relative to compound alone. It is filed as functional.

Experiment [20] relates to Plutella xylostella. The experiment is described as follows: Attractant activity in male Plutella xylostella (diamondback moth) in cabbage field assessed as moth capture level using sticky traps baited with compound by field trapping method. It is filed as functional, organism-based.

Activity calls are given as the source filed them. The calls are words filed in the database; no cut-off is given here.

With `CCC/C=C/C=O`, the Activity turned out to be 20% in [1]; 90% in [2]; 50% in experiment [3]; 20% in [4]; 20% in experiment [5]; 55% in experiment [6]. The Activity in experiment [7] was determined as 25%; in experiment [8], 25%; in [9], 20%; in [10] it was 15%; in experiment [11] it was 50%; in experiment [12], 30%. Moreover, the Activity in experiment [13] is recorded as 25%; in experiment [14] it was 85%; in experiment [15] it was 50%; in experiment [16], 15%.
For `C=CC(O)CCC` (stereo unspecified), the Activity in experiment [1] turned out to be 0%; in experiment [2], 65%; in [3], 35%; in [4], 5%; in experiment [5], 0%; in [6] it was 10%. The Activity in experiment [7] was found to be 10%; in [8], 0%; in experiment [9], 10%; in experiment [10], 5%; in experiment [11] it was 20%; in [12], 20%. Besides, the Activity in experiment [13] was determined as 5%; in experiment [14], 60%; in [15] it was 20%; in [16] it was 5%.
Consider `CCCCCCO` [1-HEXANOL], for which the Activity in experiment [1] is reported as 5%; in experiment [2] it was 75%; in [3] it was 25%; in [4], 5%; in [5], 0%; in [6], 15%. Moreover, the Activity was found to be 10% in [7]; 5% in experiment [8]; 5% in [9]; 5% in experiment [10]; 25% in experiment [11]; 15% in experiment [12]. The Activity in experiment [13] was 5%; in [14], 70%; in experiment [15], 20%; in experiment [16] it was 5%.
In the case of `CC/C=C\CCOC(C)=O` [(Z)-hex-3-en-1-yl acetate], the Activity in experiment [1] was 20%; in experiment [2], 100%; in experiment [3], 65%; in experiment [4], 30%; in experiment [18], 20%; in experiment [5], 30%. Besides, the Activity was 60% in [6]; 35% in [7]; 25% in [8]; 25% in experiment [9]; 20% in experiment [10]; 60% in [11]. Moreover, the Activity is reported as 40% in experiment [12]; 35% in [13]; 95% in [14]; 55% in experiment [15]; 25% in [16]. Further, the “fold change (FC)” value in experiment [17] stood at 6; in experiment [19] it was 3. Further, the result in experiment [20] was inactive.
On to `CC/C=C\CCO` [CIS-3-HEXENOL], for which the Activity in [1] was 10%; in experiment [2], 85%; in [3], 40%; in experiment [4], 20%; in experiment [5], 0%; in [6] it was 40%. Besides, the Activity in experiment [7] amounted to 20%; in [8] it was 10%; in experiment [9], 15%; in experiment [10] it was 10%; in [11], 45%; in experiment [12], 25%. For the same molecule, the Activity in [13] is 15%; in experiment [14], 80%; in experiment [15] it was 40%; in experiment [16], 15%.
`CCCCCC=O` [HEXANAL]: the Activity worked out at 5% in experiment [1]; 80% in experiment [2]; 35% in experiment [3]; 10% in [4]; 5% in experiment [5]; 30% in experiment [6]. For the same molecule, the Activity is 10% in [7]; 10% in experiment [8]; 10% in experiment [9]; 10% in experiment [10]; 25% in experiment [11]; 10% in experiment [12]. The Activity in experiment [13] is 5%; in [14], 75%; in experiment [15], 25%; in [16], 5%.
Consider `CCCCCCOC(C)=O` [HEXYL ACETATE], for which the Activity in [1] was 5%; in [2], 60%; in [3] it was 20%; in experiment [4], 0%; in experiment [5], 0%; in [6], 5%. Moreover, the Activity in experiment [7] amounted to 5%; in experiment [8], 5%; in experiment [9], 5%; in [10], 5%; in experiment [11], 15%; in experiment [12] it was 10%. Besides, the Activity in experiment [13] is 0%; in [14], 55%; in [15], 10%; in experiment [16], 0%.
